# Compound activity as filed in PubChem.
# Shown is part of a subset that was picked to be rich in hits.
# Hsp70 act: Hsp70 transcriptional activators, primary screen, cell-based, HeLa, Hsp70 promoter luciferase, luminescence, 10 µM | activation, % at 10 µM | hit rate 0.04% among 200,000 | HeLa Hsp70 promoter luciferase reporter; scaled: vehicle 0, proteasome-inhibitor control 100% | AID 1203, 2008;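 active = activation above the mean across all tested compounds plus 3 SD, cutoff set per campaign, cut at about 5.5% in these data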;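 note: 100% = MG132 at 30 µM as the positive control and 0% = DMSO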
# Lmaj promast: Leishmania major promastigote growth inhibition, primary screen | Leishmania major promastigotes, resazurin fluorescence viability | inhibition, % at 10 µM | hit rate 9% among 200,000 | AID 1063, 2008; in the data active = inhibition above about 50%;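 note: promastigotes grown with compound for 44 hours at 28 °C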
# T cruzi inh: inhibitors of intracellular T. cruzi growth, primary screen, luminescence, NIH3T3 host cells | T. cruzi beta-gal in NIH3T3, 90 h | inhibition, % (test concentration not listed) | hit rate 1.4% among 300,000 | AID 1885, 2009;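 active = mean inhibition across valid replicates above about 55%, limit read from the data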;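 note: signal also drops with host cell toxicity which is not excluded here; 0% = plate median of DMSO wells and 100% = zero luminescence signal; higher percent means less beta-gal luminescence so fewer parasites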
#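 Test system: β-gal T. cruzi (Tulahuen C4) inside NIH/3T3 cells / Quantity: 5,000 cells/well / Measured by: luminescence from GalScreen with 0.05% NP40, read after 60 min / Medium: DMEM plus 2% FBS / Measure: parasite load inhibition, % / Reagent: Tulahuen C4 trypomastigotes, 5000/well / Schedule: co-culture of at least 90 h after 3 h attachment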
# HSF-1 act: HSF-1 activators, primary screen, NIH3T3-HGL cells, MG132 stress, luminescence, single point. NIH3T3-HGL HSF-1 luciferase reporter, 8 h; 100% = twice DMSO control signal. hit rate 1.7% among 300,000. activation, % at 9 µM;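 active = mean replicate activation of at least 50% with a set share of replicates each reaching 50%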;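 note: 0% = median of the neutral control wells and 100% = twice that signal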
# HSF1 inh: HSF1 inhibitors in luciferase reporter cells, primary screen, cell-based, NIH3T3, luminescence. NIH3T3-HGL HSE-luciferase, MG132-induced, luminescence 8 h; stronger effect = lower value. activity change, negative = inhibition, % at 7.5 µM (by protocol). hit rate 0.77% among 300,000;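 active = more than half of replicate wells show activity change below -50%, luminescence cut by over half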;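 note: luciferase reports HSF-1 transcriptional activity via heat shock element; 0% = median of DMSO wells and -100% = zero luminescence signal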
# * hit, by the source's call; . = no result shown.
SMILES,Hsp70 act,Lmaj promast,T cruzi inh,HSF-1 act,HSF1 inh
COCCNc1nc(N2CCCCC2)c2cnn(C)c2n1,.,.,-8,12,-5
CC1CCN(CC(O)COCCOc2ccc(Br)cc2)CC1 (centres undefined),0,82*,39,10,-4
Cn1c(SCC(=O)NCCN2C(=O)CSC2=O)nnc1-c1ccccc1,0,56*,-19,-5,-7
CC1CCCN(CCCOc2ccc(Cl)cc2Br)C1 (centres undefined),0,98*,21,-56,-47
C#CCOc1ccc(Cl)cc1/C=N/O,0,-1,2,12,5
COc1ccc(C)cc1NC(=O)CNC(=O)[C@@H]1Cc2ccccc2CN1,.,.,0,13,-3
CCCCN(C)Cc1c(C)[nH]c2c(Cl)cccc2c1=O,0,100*,60*,5,1
Cc1nc(Nc2ccncc2)c2oc3ccccc3c2n1,-1,23,73*,14,7
C=CCn1c(SCC2CCCCO2)nc2sc(CC)cc2c1=O (centres undefined),.,.,26,2,0
CNC(=O)NC(=O)Cn1cnc2sc(-c3ccccc3)cc2c1=O,.,.,-15,8,-2
COc1ccc(NC(=O)COc2ccccc2)cc1NC(=O)c1ccco1,.,.,-15,-4,2
Cc1cc(C)cc(NC(=O)C(Nc2ccccc2)c2ccccc2)c1 (centres undefined),0,28,6,7,3
COc1cc(C(=O)Sc2ccc(Cl)cc2)cc(OC)c1OC,0,30,32,79*,60
CCCCC[C@H](O)/C=C/[C@H]1CCC(=O)[C@@H]1CCCCCCC(=O)N1CCCCC1CO (some centres undefined),.,.,5,6,0
O=C(N/C(=C/c1cccc([N+](=O)[O-])c1)C(=O)N1CCCCC1)c1cccs1,0,90*,-6,-5,-12
COC(=O)c1c(C)[nH]c(O)c1C=Nc1ccc(C(C)C)cc1,0,-3,58*,24,-7
O=C(Nc1cccc(S(=O)(=O)NC2=NCCC2)c1)C1CC(=O)N(c2ccc3c(c2)OCCO3)C1 (centres undefined),0,-2,0,-7,-7
COc1ccccc1NC(=O)Nc1cc(NC(=O)Nc2ccccc2OC)c(C)nc1C,0,64*,-5,-7,1
Cc1ccc(N2Cc3ccccc3OC(C)C2=O)cc1 (centres undefined),0,-5,-2,55*,27
Cc1cc(OC(C)C(=O)NCC2CCC(C(=O)O)CC2)c2c(C)c(C)c(=O)oc2c1 (centres undefined),.,.,-14,3,-4
O=C(N1CCCCC1)N1CCN(S(=O)(=O)c2ccccc2)CC1,.,.,-16,-77,-71*
CCCCC1(C)Nc2ccccc2-c2nc3ccccc3n21 (centres undefined),0,74*,9,29,18
COc1ccc(NC(=O)c2cc(-c3ccco3)on2)cc1,0,-3,-11,22,16
C=CCc1ccccc1OCC(O)CN1CCN(Cc2ccc3c(c2)OCO3)CC1 (centres undefined),0,93*,15,31,1
CCOc1ccc(CSC2=NCCN2)cc1[N+](=O)[O-],0,9,42,5,-5
SMILES,Hsp70 act,Lmaj promast,T cruzi inh,HSF-1 act,HSF1 inh
O=C(/C=C/c1c(F)cccc1Cl)N1CCOCC1,.,.,-5,13,2
O=C(COc1ccc(/C=N/NC(=O)C(=O)N2CCCCC2)cc1)Nc1ccccc1Cl,0,5,-8,19,4
COc1ccc(OCC(O)Cn2c(=N)n(CCN3CCCCC3)c3ccccc32)cc1 (centres undefined),0,100*,.,.,.
O=C(N/N=C/c1ccsc1)c1ccc2ccccc2n1,0,-1,-20,25,16
CCOC(=O)c1cc2nc(-c3ccco3)cc(C(F)(F)F)n2n1,0,0,-6,-92,-89*
COc1ccc(Cl)cc1S(=O)(=O)N1CCC(C(=O)NCc2ccco2)CC1,.,.,3,9,-1
COc1ccc(-c2cc(C(F)F)n3ncc(C(=O)Nc4cccc(S(=O)(=O)N5CCOCC5)c4)c3n2)cc1,0,65*,54,16,9
COc1ccc2oc(C(=O)c3ccccc3)c(NC(=O)CN3CCN(C)CC3)c2c1,0,98*,28,19,-4
Cc1[nH]c(C)c(S(=O)(=O)NCc2ccco2)c1C(=O)N1CCCCC1,.,.,-12,-1,-5
COc1ccc(-n2nc(C(=O)NCC(=O)NCCC3=CCCCC3)c3ccccc3c2=O)cc1OC,.,.,-3,13,-5
Cc1nn(-c2ccccc2)c(Cl)c1/C=N/Nc1nc2ccccc2[nH]1,0,36,27,27,0
c1ccc2c(c1)OCC(c1csc3ncnc(N4CCCCC4)c13)O2 (centres undefined),2,6,6,11,-7
CCOc1ccc(CN(C)C(=O)CNC(=O)C2CCCCC2)cc1OC,.,.,-3,-18,-4
CCCOc1ccc(C(O)C(CN2CCOCC2)c2ccccc2)cc1 (centres undefined),0,89*,1,8,1
CCC1CCCCN1c1nc(-c2ccncc2)nc2ccccc12 (centres undefined),0,95*,63*,-5,-5
COCc1ccc(CN2CCCC(CCC(=O)NCc3ccc(C)o3)C2)o1 (centres undefined),0,1,36,-11,6
c1ccc(Nc2ccccc2)cc1,.,.,-1,-3,-6
CCCCCCCCCC[n+]1cccc(C(=O)N(CC)CC)c1,0,90*,8,-6,-4
CCn1ccnc1CN(C)C(=O)C1CCC(=O)N(CCc2cccc(F)c2)C1 (centres undefined),.,.,-1,-5,-4
N#Cc1ccccc1NC(=O)c1ccccc1OCC(=O)Nc1ccc2c(c1)oc1ccccc12,0,0,61*,44,11
N#Cc1c(N)n(C2OC(CO)C(O)C2O)c2ncnc(N)c12 (centres undefined),.,.,.,78*,78*
CC(C)c1ccc(CNc2ccc([N+](=O)[O-])cn2)cc1,0,16,8,71*,58
COc1cc2c(cc1NC(=O)CSc1nc3ccc(C)cc3[nH]1)oc1ccccc12,0,65*,47,74*,48
CCCNC(=O)NC(=O)COC(=O)c1cccc(NS(=O)(=O)c2ccc(F)c(F)c2)c1,0,55*,4,-2,9
N#C/C(=C\c1cn(Cc2ccccc2C#N)c2ccccc12)C(=O)NCc1cccs1,0,-5,-5,-6,1
COc1cccc(/C=C2\N=C(SC)SC2=O)c1OC,0,7,2,56*,31
O=C(C1CCC(Cn2c(=S)[nH]c3ccccc3c2=O)CC1)N1CCN(c2ccccc2)CC1 (centres undefined),0,99*,33,12,-2
